Compound activity (PubChem BioAssay)
A selection: hits, their analogues and other compounds. The true share with any hit is near 2%.
LYP act: LYP phosphatase activators, primary screen, biochemical, DiFMUP fluorescence, 2 µM; Tyrosine-protein phosphatase non-receptor type 22 (Homo sapiens), Q9Y2R2; recombinant LYP; 0 = plate median, 100 = signal doubled; activation, % at 2 µM; 0.11% of 96,000 active;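 active = activation at 2 µM above a set limit, the mean plus 5 SD, cut at about 37% in these data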
PLK1 inh: human PLK1 kinase inhibitors, primary screen, biochemical, TR-FRET | 0.53% of 97,000 active | inhibition, % at 10 µM | recombinant PLK1 kinase, TR-FRET peptide phosphorylation | AID 619, 2007 | Serine/threonine-protein kinase PLK1 (Homo sapiens), P53350;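 active = inhibition of 50% or more in the single-concentration screen; inactive = inhibition below 50%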
PTPN22 inh 2: PTPN22 phosphatase inhibitors, primary screen, biochemical, DiFMUP fluorescence, 2 µM. Tyrosine-protein phosphatase non-receptor type 22 (Homo sapiens), Q9Y2R2. recombinant LYP catalytic domain. inhibition, % at 2 µM. 0.21% of 96,000 active. AID 640, 2007;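 active = inhibition at 2 µM at or above a set limit, the screen mean plus 3 SD, cut at about 24% in these data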
Plk1 PBD FP: Plk1 polo box domain binding inhibitors, primary screen, biochemical, fluorescence polarization | Plk1 PBD phosphopeptide binding | Serine/threonine-protein kinase PLK1 (Homo sapiens), P53350 | inhibition, %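 (tested at about 20 µM)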 | 0.13% of 97,000 active; in the data active = inhibition above about 34%, passing the limit was not always enough
Rev-RRE block: HIV-1 Rev-RRE binding inhibitors, primary screen, biochemical, FRET, protein-RNA interaction. P05866. Rev peptide-RRE RNA binding. inhibition, % at 8 µM. 0.79% of 97,000 active. AID 704, 2007;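 active = inhibition above the screen-wide mean plus 3 SD, cut at about 35% in these data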
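Test system – labelled RRE RNA duplex and labelled Rev peptide · Reagent – labelled Rev peptide · Doses – one concentration, 8 µM nominal · Incubation – 5 + 15 min at 25 °C · Signal – FRET fluorescence readout · Read-out basis – % inhibition of FRET ratio versus controls · Control set – DMSO wells as 0% and neomycin B wells as 100% inhibition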
EphB4 antag: EphB4-ephrin-B2 interaction antagonists, primary screen, biochemical, TNYL-RAW peptide probe, fluorescence polarization | Ephrin type-B receptor 4 (Homo sapiens), P54760 | EphB4 LBD / TNYL-RAW-Alexa532 peptide | inhibition, % at 7 µM | 0.15% of 97,000 active | AID 720, 2007;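 active = inhibition above the screen-wide mean inhibition plus 3 SD, cut at about 15% in these data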
Target sequence (P54760 whole entry, looked up, the tested form may be a part): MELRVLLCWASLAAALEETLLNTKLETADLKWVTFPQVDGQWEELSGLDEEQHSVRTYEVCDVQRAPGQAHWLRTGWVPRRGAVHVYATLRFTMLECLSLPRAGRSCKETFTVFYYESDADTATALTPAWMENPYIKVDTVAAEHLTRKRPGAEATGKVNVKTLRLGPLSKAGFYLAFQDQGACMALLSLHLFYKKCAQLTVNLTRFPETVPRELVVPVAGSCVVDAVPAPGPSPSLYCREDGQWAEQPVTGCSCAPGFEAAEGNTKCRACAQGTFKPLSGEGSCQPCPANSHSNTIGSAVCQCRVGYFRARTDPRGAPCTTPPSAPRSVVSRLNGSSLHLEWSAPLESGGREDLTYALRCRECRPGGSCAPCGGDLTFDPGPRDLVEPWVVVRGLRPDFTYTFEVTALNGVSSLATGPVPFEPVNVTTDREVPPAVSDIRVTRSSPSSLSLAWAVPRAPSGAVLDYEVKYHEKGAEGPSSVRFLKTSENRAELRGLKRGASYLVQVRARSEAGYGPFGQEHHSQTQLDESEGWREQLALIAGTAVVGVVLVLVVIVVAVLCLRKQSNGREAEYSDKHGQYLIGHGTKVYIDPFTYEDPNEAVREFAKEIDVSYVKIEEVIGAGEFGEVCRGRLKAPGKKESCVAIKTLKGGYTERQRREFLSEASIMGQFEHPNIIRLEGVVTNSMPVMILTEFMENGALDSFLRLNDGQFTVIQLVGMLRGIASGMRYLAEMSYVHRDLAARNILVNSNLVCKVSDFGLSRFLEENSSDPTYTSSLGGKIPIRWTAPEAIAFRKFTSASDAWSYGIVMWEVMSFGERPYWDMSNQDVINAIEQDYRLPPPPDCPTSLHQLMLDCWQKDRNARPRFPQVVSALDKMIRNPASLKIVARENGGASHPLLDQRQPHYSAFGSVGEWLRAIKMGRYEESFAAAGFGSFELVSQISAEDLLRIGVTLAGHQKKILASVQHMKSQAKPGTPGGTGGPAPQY
Hits are given with their value; n = inactive; x = no result shown; [ ] = another dose, or the depositor's remark.

SMILES	LYP act	PLK1 inh	PTPN22 inh 2	Plk1 PBD FP	Rev-RRE block	EphB4 antag
CCCC(NC(=O)CNC(=O)C(C)(C)C)C(=O)O (stereo not given)	n	n	n	n	n	n
COc1ccc(C2C=C(c3ccccc3)Nc3nnnn32)cc1 (stereo not given)	n	n	n	n	n	n
c1ccc(N2CCN(C3CCSC3)CC2)cc1 (stereo not given)	n	n	n	n	n	n
Cc1ccc(S(=O)(=O)CCSc2nc(C)cc(C(F)(F)F)c2C#N)cc1	n	n	n	n	64.2	n
COc1cccc(-c2cc(C(F)(F)F)nc(N3CCC(C)CC3)n2)c1	n	n	n	n	40.6	n
COc1cccc2sc(N(C)c3ccccc3)nc12	n	n	n	n	n	n
CCCCCCOC(=O)C(C#N)c1nc2ccccc2nc1N1CCN(C)CC1 (stereo not given)	n	n	n	n	n	16.7
O=C(CCc1ccccc1)Nc1nnc(-c2ccc3c(c2)CCCC3)o1	n	n	n	n	n	n
CCOC(=O)CN1C(=O)S/C(=C/c2ccc(N3CCCCC3)o2)C1=O	n	n	n	n	111.5[fluorescence artefact?]	n
Cn1c(=O)c(NCCc2ccccc2)c2c3c(cccc31)C(=O)c1ccccc1-2	n	n	n	n	140.4[fluorescence artefact?]	119.3[fluorescence artefact?]
O=c1c(/C=N/Nc2ccccc2)c(Sc2nnnn2-c2ccccc2)nc2ccccn12	n	n	24	n	73[fluorescence artefact?]	n
O=C1CN(C(=O)COc2ccccc2)CCN1	x	61	x	n	n	n
COc1ccc(C2C(C(=O)c3cccs3)=C(O)C(=O)N2c2nnc(C)s2)cc1OC (stereo not given)	n	n	n	n	106.7[fluorescence artefact?]	n
COc1ccc(CNC(=O)C(C#N)c2nc3ccccc3nc2N2CCCC2)cc1 (stereo not given)	n	n	n	n	35.9	n
COc1ccc2oc(C(=O)CCC(=O)O)c(N)c2c1	x	63.0	x	n	n	n
CCN1CCC2(CC1)C(C#N)=C(N)Oc1c2sc2nc(C)cc(C)c12	n	n	n	n	65.8	n
CCCC1=C(C(=O)OCC)C(c2ccc(F)cc2)n2ncnc2N1 (stereo not given)	n	n	n	n	n	n
O=C1CC(c2ccccc2)Sc2ccccc2N1 (stereo not given)	n	n	n	n	n	n
O=C(CCc1ccccc1)Nc1nnc(-c2cccs2)o1	x	62	x	n	n	n
O=C(Nc1cc(C(=O)N2CCOCC2)cc(C(=O)N2CCOCC2)c1)c1cc(F)c(F)cc1Cl	n	n	n	n	n	n
CC1CC(C)CN(S(=O)(=O)c2ccc(C(=O)Nc3nnc(-c4cccs4)o3)cc2)C1 (stereo not given)	n	n	n	n	n	n
Cc1ccc(N2C(=O)c3cccc4c(N5CCN(C)CC5)ccc(c34)C2=O)c2cccnc12	n	n	n	n	110.1[fluorescence artefact?]	n
O=C(Cn1cnc2c(cnn2-c2ccccc2)c1=O)OCc1ccccc1	n	50.2	n	n	n	n
Cc1ccc2nc3sc(C(=O)N4CCCc5ccccc54)c(N)c3cc2c1	n	n	n	n	49	n
O=C(O)CC1C(=O)NCCN1Cc1ccc(F)c(F)c1 (stereo not given)	x	65	x	n	n	n
SMILES	LYP act	PLK1 inh	PTPN22 inh 2	Plk1 PBD FP	Rev-RRE block	EphB4 antag
COc1ccc(C(=O)/C=C/N(C)C)cc1	n	n	n	n	n	n
COC(=O)CSc1nc(C)cc(C(F)(F)F)c1C#N	n	n	n	n	n	n
COc1ccc(C(=O)N2CCN(S(=O)(=O)c3ccc(Cl)cc3)CC2)cc1OC	n	n	n	n	n	n
COc1cccc(-c2nnc(SCC(=O)Nc3cc(C)on3)o2)c1	n	n	n	n	n	n
O=C(/C=C/c1cccc([N+](=O)[O-])c1)NCCN1CCOCC1	n	n	n	n	n	17
COC(=O)CCC(=O)c1oc2ccc(Br)cc2c1N	n	n	n	n	n	n
Cc1ccc2c(Cl)cc(Cl)c(OCC(=O)NCc3ccco3)c2n1	n	n	30.3	n	n	n
CCCn1c2ccccc2c2nc3ccccc3nc21	n	n	n	n	n	n
CCc1cc(C(=O)Cc2cnn(-c3ccccc3)c2)c(O)cc1O	n	n	n	n	n	n
Cc1cc(N2CCC(C)CC2)nc(-n2nc(C)cc2C)n1	n	n	n	n	n	n
O=C(CSc1nc(-c2ccccc2)c(-c2ccccc2)[nH]1)Nc1nccs1	n	61.2	n	n	n	n
COc1cccc(-c2cc(C(F)(F)F)nc(N3CCOCC3)n2)c1	n	n	n	n	n	n
Cc1ccc(C2CC(c3ccco3)n3ncnc3N2)cc1 (stereo not given)	n	n	n	n	n	n
Cc1cccc(NC(=O)CN(C)S(=O)(=O)c2ccc(Br)cc2)n1	n	n	n	n	n	n
C=CCNC(=S)NNC(=O)c1cccn(Cc2ccc(Cl)cc2)c1=O	n	n	52.8	n	n	n
N#CC1(C#N)C2=C(CCCC2)NC(c2ccccc2)C1(C#N)C#N (stereo not given)	n	n	n	n	46.8	n
O=C(COc1cccc2cccnc12)NCC(F)(F)F	n	n	n	n	n	n
N#CC1=C(N)C(C#N)(C#N)[C@H](c2c(F)cccc2F)[C@H]2CC3(CC=C12)OCCO3	n	n	n	n	56	n
CCOc1cc(N2CCOCC2)c(OCC)cc1NC(=O)Cc1ccc(OC)c(OC)c1	n	n	n	n	n	n
CCN(CC)c1ccc2cc(C(C)=O)c(=O)oc2c1	n	n	n	n	126[fluorescence artefact?]	n
CC(C)N(C(=O)CSc1nnc(NC(=O)c2cccs2)s1)C(C)C	n	n	n	n	n	n
Cc1ccc(C2C(C(=O)c3ccco3)=C(O)C(=O)N2c2nnc(C)s2)cc1 (stereo not given)	n	n	n	n	48.4	n
CCN(CC)c1ccc2cc(C(N)=O)c(=O)oc2c1	n	n	n	n	41	n
Cc1ccc(CN2CCNC(=O)C2CC(=O)O)cc1 (stereo not given)	x	61	x	n	n	n
O=C(NC1CCCCC1)NC1CCN(S(=O)(=O)Cc2ccccc2)CC1	n	n	n	n	n	n
SMILES	LYP act	PLK1 inh	PTPN22 inh 2	Plk1 PBD FP	Rev-RRE block	EphB4 antag
COCc1nnc(NC(=O)c2ccc(S(=O)(=O)N(C)C3CCCCC3)cc2)o1	n	n	n	n	n	n
Cc1cccc(Nc2ncnc3nc[nH]c23)c1C	n	56	n	n	n	n
CCn1nc(CCC(=O)O)c2ccccc2c1=O	n	n	n	n	n	n
COc1ccc(CN2CCNC(=O)C2CC(=O)O)cc1OC (stereo not given)	n	n	n	n	n	n
Cc1ccc(-c2c3c(=O)n(C)c(=O)n(C)c3c3nnc4ccccc4n23)cc1	n	n	n	n	n	n
CCOC(=O)Cc1csc(NC(=O)c2sc3nc4ccc(CC)cc4cc3c2N)n1	n	n	n	n	85[fluorescence artefact?]	n
